ChEMBL document CHEMBL5653620, “Activating the Wnt/β-Catenin Pathway for the Treatment of Melanoma--Application of LY2090314, a Novel Selective Inhibitor of Glycogen Synthase Kinase-3” (PLoS One, 2015)
Activity calls are given as the source filed them. The rule behind the calls is not given here.

How the values were obtained:
[1] = system: vemurafenib-resistant A-375; experiment: Effect on RAS signaling in human vemurafenib-resistant A-375 cells assessed as effect on phosphorylation of MEK at 20 nM measured up to 8 hrs by western blot analysis; assay type: cell-based
Procedure, shortened: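 Parental and vemurafenib-resistant A375 cells were treated for up to 8 h. Lysis was on ice in 1% Triton X100, 25 mM Tris pH 7.5, 150 mM NaCl, EDTA/EGTA and protease/phosphatase inhibitors. Proteins were run on 4–20% SDS-PAGE and blotted to nitrocellulose. pMEK antibody was used at 1:1000 overnight at 4°C, with HRP secondary and chemiluminescence detection.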

[2] = molecular target: T1, Glycogen synthase kinase-3 (Homo sapiens) (UniProt P49840+P49841); experiment: Inhibition of GSK3 in human A-375 cells harbouring TCF/LEF luciferase reporter gene assessed as increase in wnt signaling incubated for 5 hrs by Bright-Glo luciferase assay; assay type: cell-based
Procedure, shortened: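 A375 cells carried a lentiviral TCF/LEF-responsive luciferase reporter, selected with puromycin 1 μg/ml for 3 days. Cells were seeded at 10,000 per well and moved to 2% FBS medium. Agents were given at 0.5 nmol/L–1 μmol/L for 5 h, and luciferase was read with Bright-Glo substrate.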

[3] = system: M14; experiment: Induction of apoptosis in human M14 cells assessed as increase in caspase3/7 activation at 5 to 40 nM after 72 hrs by Caspase-Glo assay; assay type: functional, cell-based; details: dose 5-40 nM
Procedure, shortened: (§1)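 Cells were plated at 2,000 per well and allowed to adhere overnight. Medium was then replaced with growth medium containing 2% FBS, and cells were exposed to agent for 72 h. Caspase 3/7 activity was measured by Caspase-Glo luminescence.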

[4] = molecular target: T1, Glycogen synthase kinase-3 (Homo sapiens); experiment: Inhibition of GSK3 in human A-375 cells assessed as increase Axin2 mRNA expression level at 20 nM by RT-PCR analysis; assay type: cell-based; details: time 0.5-8 hrs, TDE = time-dependent effect
Procedure, shortened: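 A375 cells seeded at 500,000/well and adhered overnight. Medium was replaced and the compound added at the set concentration and time. Total RNA isolated with an on-column DNase step. Axin2 mRNA quantified by real-time PCR using the standard curve method.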

[5] = system: M14; experiment: Antiproliferative activity against human M14 cells transfected with beta-catenin shRNA assessed as reduction in cell viability incubated for 72 hrs by CellTitre-Glo assay; assay type: functional, cell-based
Procedure, shortened: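 A375 or M14 cells were transduced with lentiviral shRNA particles (target or control) at MOI 2 with polybrene 8 μg/ml. Puromycin selection at 2 μg/ml began 48 h later, and knockdown was checked by immunoblot. Cells were seeded at 2,000 per well in 2% FBS medium, exposed to agents for 72 h, and read by CellTiter-Glo.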

[6] = system: SK-MEL-2; experiment: Antiproliferative activity against human SK-MEL-2 cells harboring NRAS Q61R mutation assessed as reduction in cell viability incubated for 72 hrs by CellTitre-Glo assay; assay type: functional, cell-based; details: SK-MEL-2, 72 h
Procedure, shortened: (§2)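 Cells seeded at 2,000 per well and left to adhere overnight. After 24 h, medium was switched to growth medium with 2% FBS. Test agent was added at 0.5 nmol/L to 10 μmol/L for 72 h. Viability was read by CellTiter-Glo luminescence. IC50 came from nonlinear regression sigmoidal dose-response fits.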

[7] = system: M14; experiment: Antiproliferative activity against human M14 cells over expressing Dominant/negative TCF4 assessed as reduction in cell viability incubated for 72 hrs by CellTitre-Glo assay; assay type: functional, cell-based
[8] = system: A-375; experiment: Antiproliferative activity against human A-375 cells transfected with GSK3beta shRNA assessed as reduction in cell viability at 4.5 nM incubated for 72 hrs by CellTitre-Glo assay; assay type: functional, cell-based
[9] = system: A-375; experiment: Antitumor activity against human A-375 cells xenografted in CD1 nu/nu mouse assessed increase in Axin2 mRNA expression at 25 mg/kg, iv measured after 2 and 4 post dose by RT-PCR analysis; assay type: functional, organism-based
Procedure, shortened: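 Mice bearing A375 tumors of ~200 mm2 received 25 mg/kg i.v. Tumors were collected at 1, 2, 4, 6, 8 and 24 h post dose into RNAlater. Tissue was homogenized in RLT buffer and RNA extracted with DNase treatment. Axin2 mRNA was quantified by real-time PCR using the standard curve method.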

[10] = system: SK-BR-3; experiment: Antiproliferative activity against human SK-BR-3 assessed as reduction in cell viability incubated for 72 hrs by CellTitre-Glo assay; assay type: functional, cell-based; details: SK-BR-3, 72 h; procedure, shortened: as §2
[11] = system: MEL1102; experiment: Induction of apoptosis in human MEL1102 cells assessed as increase in caspase3/7 activation at 5 to 40 nM after 72 hrs by Caspase-Glo assay; assay type: functional, cell-based; details: dose 5-40 nM; procedure, shortened: as §1
[12] = system: MEL1102; experiment: Induction of apoptosis in human MEL1102 cells assessed as increase in cleave-PARP protein expression at 5 to 15 nM after 72 hrs by sandwich ELISA analysis; assay type: functional, cell-based; details: dose 5-15 nM
Procedure, shortened: (§3)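 Cells were plated at 250,000 per well in 6-well plates and left overnight. Fresh medium containing agent at 5 or 15 nM final was added for 72 h. Cleaved PARP (Asp214) was measured by sandwich ELISA on 50 μg total protein and expressed relative to DMSO-treated cells.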

[13] = system: CHL-1; experiment: Antiproliferative activity against human CHL-1 cells assessed as reduction in cell viability incubated for 72 hrs by CellTitre-Glo assay; assay type: functional, cell-based; details: CHL-1, 72 h; procedure, shortened: as §2
[14] = system: A549; experiment: Antiproliferative activity against human A549 assessed as reduction in cell viability incubated for 72 hrs by CellTitre-Glo assay; assay type: functional, cell-based; details: A549, 72 h; procedure, shortened: as §2
[15] = system: COLO 320; experiment: Antiproliferative activity against human COLO 320 assessed as reduction in cell viability incubated for 72 hrs by CellTitre-Glo assay; assay type: functional, cell-based; details: COLO 320, 72 h; procedure, shortened: as §2
[16] = system: A-375; experiment: Induction of apoptosis in human A-375 cells assessed as increase in cleave-PARP protein expression at 5 to 15 nM after 72 hrs by sandwich ELISA analysis; assay type: functional, cell-based; details: dose 5-15 nM; procedure, shortened: as §3
[17] = Antiproliferative activity against human MEXF276 cells harboring BRAF V600E mutation assessed as reduction in cell viability incubated for 72 hrs by CellTitre-Glo assay; assay type: functional, cell-based; details: MEXF276, 72 h; procedure, shortened: as §2
[18] = system: A-375; experiment: Antiproliferative activity against human A-375 cells harboring BRAF V600E mutation assessed as reduction in cell viability incubated for 72 hrs by CellTitre-Glo assay; assay type: functional, cell-based; details: A-375, 72 h; procedure, shortened: as §2

T1 sequence (P49840 whole entry, looked up): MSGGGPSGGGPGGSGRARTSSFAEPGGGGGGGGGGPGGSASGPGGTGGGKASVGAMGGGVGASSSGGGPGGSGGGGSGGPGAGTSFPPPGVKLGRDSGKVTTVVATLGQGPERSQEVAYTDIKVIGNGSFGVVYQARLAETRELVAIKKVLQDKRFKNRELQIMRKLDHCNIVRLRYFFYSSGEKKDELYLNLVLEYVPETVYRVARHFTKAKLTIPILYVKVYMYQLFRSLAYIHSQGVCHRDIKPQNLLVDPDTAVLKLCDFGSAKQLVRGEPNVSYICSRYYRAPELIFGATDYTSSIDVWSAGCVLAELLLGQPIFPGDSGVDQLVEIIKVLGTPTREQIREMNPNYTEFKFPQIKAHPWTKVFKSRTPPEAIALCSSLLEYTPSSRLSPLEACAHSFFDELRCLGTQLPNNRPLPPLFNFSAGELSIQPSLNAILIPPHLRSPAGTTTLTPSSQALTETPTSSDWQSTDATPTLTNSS
T1 sequence (P49841 whole entry, looked up): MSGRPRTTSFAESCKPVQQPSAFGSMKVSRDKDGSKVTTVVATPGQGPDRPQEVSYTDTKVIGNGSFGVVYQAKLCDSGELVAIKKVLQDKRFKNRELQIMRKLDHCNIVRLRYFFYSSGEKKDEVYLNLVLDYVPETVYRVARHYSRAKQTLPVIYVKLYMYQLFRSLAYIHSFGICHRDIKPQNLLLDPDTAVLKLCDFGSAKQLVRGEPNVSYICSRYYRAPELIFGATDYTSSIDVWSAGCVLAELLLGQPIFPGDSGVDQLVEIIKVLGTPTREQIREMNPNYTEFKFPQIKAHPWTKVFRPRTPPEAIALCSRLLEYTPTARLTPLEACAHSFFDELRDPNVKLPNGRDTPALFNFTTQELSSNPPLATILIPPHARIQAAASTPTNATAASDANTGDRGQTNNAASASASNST

O=C1NC(=O)C(c2cnc3ccccn23)=C1c1cn2c3c(cc(F)cc13)CN(C(=O)N1CCCCC1)CC2 [LY-2090314]
Activity [1]: inactive | inhibition [2]: Active | Activity [3]: Active | inhibition [4]: Tde | Activity [5]: Active | IC50 [6]: 6 nM | Activity [7]: inactive | Activity [8]: Active | Activity [9]: Active | IC50 [10]: > 20000 nM | Activity [11]: Active | Activity [12]: Active | IC50 [13]: 110 nM | IC50 [14]: 9960 nM | IC50 [15]: > 20000 nM | Activity [16]: Active | IC50 [17]: 14 nM | IC50 [18]: 10 nM
